The test system of one data set is MDA-MB-231. Kind of data set: Cytotoxicity against human MDA-MB-231 cells expressing CXCR4 after 48 to 72 hrs by MTS assay. It is filed as cell-based. A digest of the protocol: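 MDA-MB-231 breast cancer cells (CXCR4-expressing) exposed to compound for 48 to 72 h; viability by MTS dye reduction (CellTiter 96 Aqueous non-radioactive proliferation assay), run per manufacturer's protocol.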
Background: Tetrazolium dyes change colour on reduction, which living cells bring about.

In data set [1] the target is T1, C-X-C chemokine receptor type 4 (Homo sapiens, UniProt P61073). The experiment in a line: Inhibition of T-140 binding to CXCR4 (unknown origin) expressed in dog Cf2Th cells incubated for 30 mins prior to T-140 addition measured after 30 mins by fluorescence assay. It is filed as cell-based.
T1 sequence (P61073 whole entry): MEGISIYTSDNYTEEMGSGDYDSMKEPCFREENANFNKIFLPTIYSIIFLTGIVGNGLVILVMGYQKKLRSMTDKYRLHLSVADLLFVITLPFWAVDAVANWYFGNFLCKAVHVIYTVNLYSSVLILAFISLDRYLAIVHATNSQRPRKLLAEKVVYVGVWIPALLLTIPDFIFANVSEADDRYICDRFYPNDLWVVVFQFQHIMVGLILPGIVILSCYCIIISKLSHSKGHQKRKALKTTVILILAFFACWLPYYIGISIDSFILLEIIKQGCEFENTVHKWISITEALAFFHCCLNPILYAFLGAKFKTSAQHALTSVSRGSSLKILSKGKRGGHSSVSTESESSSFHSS
In data set [2] the target is T1, C-X-C chemokine receptor type 4. Kind of data set: Inhibition of anti-CXCR4 mAb-44716 binding to CXCR4 in human H9 cells at 1 uM incubated for 20 mins prior to mAbs-44716 addition measured after 1 hr by flow cytometric analysis. Type of data set: cell-based. A digest of the protocol:
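H9 cells held 20 min at 4°C with […] compound in PBS/BSA/azide. Anti-CXCR4 mAb 44716 or an isotype control (anti-ricin RAC18) then added to 1 μg/ml for 1 h at 4°C. Washed, stained with Alexa 488 anti-mouse IgG for 1 h at 4°C, then fixed in 2% paraformaldehyde. Flow cytometry on 10,000 events; % inhibition from median fluorescence intensity.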
(Flow cytometry measures light scatter and fluorescence of single cells or particles in a stream.)

The target is the same in data set [3]. The experiment in a line: Inhibition of anti-CXCR4 mAb-12G5 binding to CXCR4 in human H9 cells at 0.1 to 10 uM incubated for 20 mins prior to mAbs-12G5 addition measured after 1 hr by flow cytometric analysis. It is filed as cell-based. A digest of the protocol: (§1)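 H9 cells or primary PHA-induced T-cell blasts pre-incubated 20 min at 4°C with a range of compound concentrations in PBS/1% BSA/0.01% sodium azide. mAb 12G5 (anti-CXCR4) or Sim.2 (anti-CD4) then added to 1 μg/ml for 1 h at 4°C. Detection with Alexa Fluor 488 goat anti-mouse IgG at 2 μg/ml for 1 h, then 2% paraformaldehyde fixation. Flow cytometry on 10,000 events; % inhibition from median fluorescence intensity against no-drug and no-Ab controls.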

The subject of data set [4] is Human immunodeficiency virus 1. Kind of data set: Antiviral activity against X4 tropic HIV1 BZ-167 infected in human TZM-bl cells assessed as neutralization of viral infectivity at 50 to 100 nM incubated 1 hr prior to viral infection measured after 72 hrs by luciferase reporter gene assay. Type of data set: functional, organism-based. (A reporter such as luciferase makes a cellular process visible.)

For data set [5], the system named is Human immunodeficiency virus 1. Kind of data set: Antiviral activity against R5 tropic HIV1 infected in human TZM-bl cells. Type of data set: functional, organism-based.
In data set [6] the target is T-cell surface glycoprotein CD4 (Homo sapiens) (UniProt P01730). The experiment in a line: Inhibition of anti-CD4 mAb sim-2 binding to CD4 in PHA-induced human T cells at 0.1 to 10 uM incubated for 20 mins prior to mAb sim-2 addition measured after 1 hr by flow cytometric analysis. It is filed as cell-based. A digest of the protocol:
as §1

Data set [7] has as its system Human immunodeficiency virus 1. The experiment in a line: Antiviral activity against X4 tropic HIV1 isolate 92-UG-029 infected in human TZM-bl cells assessed as neutralization of viral infectivity at 50 to 100 nM incubated 1 hr prior to viral infection measured after 72 hrs by luciferase reporter gene assay. It is filed as functional, organism-based.
The target of data set [8] is T1, C-X-C chemokine receptor type 4. Kind of data set: Inhibition of anti-CXCR4 mAb-12G5 binding to CXCR4 in human H9 cells at 3 uM incubated for 20 mins prior to mAbs-12G5 addition measured after 1 hr by flow cytometric analysis. It is filed as cell-based. A digest of the protocol:
(§2)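 H9 cells pre-incubated at 4°C with […] compound in PBS/BSA/azide, then stained with anti-CXCR4 mAb 12G5, 44708, 44716 or 44717 at 1 μg/ml for 1 h. Detection with Alexa 488 anti-mouse IgG, then 2% paraformaldehyde fixation. Flow cytometry on 10,000 events; % inhibition from median fluorescence intensity.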

The nature of data set [9]: Cytotoxicity against PHA-induced human T cells up to 4 uM after 72 hrs by MTS assay. It is filed as cell-based. The settings on record: t-cell. A digest of the protocol:
(§3)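 Cultures of TZM-bl, H9, or PHA blasts exposed to compound at concentrations up to 4 μM; MTS dye reduction measured at 72 h.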

Another data set deals with H9. Kind of data set: Cytotoxicity against human H9 cells up to 4 uM after 72 hrs by MTS assay. As to conditions: h9, 72 h. Type of data set: cell-based. A digest of the protocol:
as §3

Data set [10] deals with T1, C-X-C chemokine receptor type 4. The experiment in a line: Inhibition of anti-CXCR4 mAb-44716 binding to CXCR4 in human H9 cells at 3 uM incubated for 20 mins prior to mAbs-44716 addition measured after 1 hr by flow cytometric analysis. Type of data set: cell-based. A digest of the protocol:
as §2

Data set [11] has the same target. Kind of data set: Inhibition of anti-CXCR4 mAb-44717 binding to CXCR4 in human H9 cells at 3 uM incubated for 20 mins prior to mAb-44717 addition measured after 1 hr by flow cytometric analysis. It is filed as cell-based. A digest of the protocol: as §2
For data set [12], the system named is Human immunodeficiency virus 1. The experiment in a line: Antiviral activity against X4 tropic HIV1 isolate 92-HT-599 infected in human TZM-bl cells assessed as neutralization of viral infectivity at 50 to 100 nM incubated 1 hr prior to viral infection measured after 72 hrs by luciferase reporter gene assay. Type of data set: functional, organism-based.
For data set [13], the target named is T1, C-X-C chemokine receptor type 4. Kind of data set: Inhibition of anti-CXCR4 mAb-12G5 binding to CXCR4 in PHA-induced human T cells at 0.1 to 10 uM incubated for 20 mins prior to mAbs-12G5 addition measured after 1 hr by flow cytometric analysis. Type of data set: cell-based. As to conditions: T-cell. A digest of the protocol: as §1
The subject of data set [14] is Human immunodeficiency virus 1. Kind of data set: Antiviral activity against X4 tropic HIV1 NL4-3 infected in human TZM-bl cells assessed as neutralization of viral infectivity at 50 to 100 nM incubated 1 hr prior to viral infection measured after 72 hrs by luciferase reporter gene assay. It is filed as functional, organism-based.
For data set [15], the target named is T1, C-X-C chemokine receptor type 4. Kind of data set: Inhibition of anti-CXCR4 mAb-44708 binding to CXCR4 in human H9 cells at 3 uM incubated for 20 mins prior to mAb-44708 addition measured after 1 hr by flow cytometric analysis. It is filed as cell-based. A digest of the protocol: as §2
The nature of data set [16]: Cytotoxicity against human TZM-bl cells up to 4 uM after 72 hrs by MTS assay. It is filed as cell-based. A digest of the protocol: as §3
The target of data set [17] is T-cell surface glycoprotein CD4 (Homo sapiens) (UniProt P01730). Kind of data set: Inhibition of anti-CD4 mAb sim-2 binding to CD4 in human H9 cells at 0.1 to 10 uM incubated for 20 mins prior to mAb sim-2 addition measured after 1 hr by flow cytometric analysis. Type of data set: cell-based. A digest of the protocol: as §1

Molecules are shown by their SMILES. The source made the active and inactive calls. The rule behind the calls is not given here.

Turning to `N=C(Nc1ccccc1)N(CCCCN=C(N)Nc1ccccc1)CCCN=C(N)Nc1ccccc1`, half-maximal cytotoxicity with MDA-MB-231 (CC50) was put at 510 µM. Also, the half-maximal inhibitory concentration (IC50) (usually the point on the concentration scale where inhibition reaches its midpoint) in data set [1] came to 0.28 µM.

`N=C(NCCCN(CCCCN(CCCNC(=N)Nc1ccc2ccccc2c1)C(=N)Nc1ccc2ccccc2c1)C(=N)Nc1ccc2ccccc2c1)Nc1ccc2ccccc2c1`: in the data set on MDA-MB-231, the cytotoxic concentration (CC50) (commonly the concentration giving 50% cytotoxicity) was 20 µM. Besides, the IC50 in [1] was 0.3 µM.

`N=C(NCCCN(CCCCN(CCCNC(=N)Nc1cccc2ccccc12)C(=N)Nc1cccc2ccccc12)C(=N)Nc1cccc2ccccc12)Nc1cccc2ccccc12` gave a cytotoxic concentration (CC50) with MDA-MB-231 of 7.3 µM. In addition, in data set [1], the IC50 was 0.38 µM.

In the case of `N=C(NCCCNCCCCNCCCNC(=N)Nc1cccc2ccccc12)Nc1cccc2ccccc12`, the inhibition result in data set [2] was “Active”. This compound gave a CC50 with MDA-MB-231 of 300 µM. In data set [1], this compound gave an IC50 of 0.18 µM.

As to `NC(=NCCCCNCCCN=C(N)Nc1ccc2ccccc2c1)Nc1ccc2ccccc2c1`, in the data set on MDA-MB-231, the CC50 was 76 µM. The same compound gave a concentration for half-maximal inhibition (IC50) in [1] of 0.062 µM.

Regarding `N=C(NCCCNCCCCN(CCCNC(=N)Nc1cccc2ccccc12)C(=N)Nc1cccc2ccccc12)Nc1cccc2ccccc12`, the inhibition entry in [3], in [8], in data set [2], in [10], in data set [11] and in data set [13] was “Active” each time. Further, the inhibition entry in [15] was “Active”. The result in data set [4], in data set [7], in data set [12] and in data set [14] was Active. For the same compound, the outcome in data set [5] was inactive. The inhibition result in data set [6] and in data set [17] was “inactive” each time. For the same compound, the Activity entry (in data set [9]; in the data set with H9; in [16]) was “Non-toxic” each time. The compound further registered a CC50 with MDA-MB-231 of 18 µM. Moreover, the half-maximal inhibitory concentration (IC50) in data set [1] came out at 0.04 µM.

As to `N=C(NCCCCN(CCCNC(=N)Nc1ccc2ccccc2c1)C(=N)Nc1ccc2ccccc2c1)Nc1ccc2ccccc2c1`, the IC50 in data set [1] is 0.19 µM.

For `N=C(Nc1ccccc1)N(CCCCN(CCCN=C(N)Nc1ccccc1)C(N)=Nc1ccccc1)CCCNC(N)=Nc1ccccc1`, the CC50 in the data set on MDA-MB-231 is greater than 100 µM. Further, the IC50 in data set [1] was 0.51 µM.

In the data set on MDA-MB-231, `NC(=NCCCNCCCCN(CCCN=C(N)Nc1ccc2ccccc2c1)C(N)=Nc1ccc2ccccc2c1)Nc1ccc2ccccc2c1` had a CC50 of 15 µM. The compound also displayed an IC50 in data set [1] of 0.093 µM.

As to `N=C(NCCCCNCCCNC(=N)Nc1ccc2ccccc2c1)Nc1ccc2ccccc2c1`, in data set [5], the result was inactive.

For the compound `N=C(NCCCNCCCCNCCCNC(=N)Nc1ccc2ccccc2c1)Nc1ccc2ccccc2c1`, the result in data set [5] was inactive. Besides, in [2], the inhibition entry was “Active”. This compound also registered a CC50 in the data set with MDA-MB-231 of 17 µM. In data set [1], this compound registered an IC50 of 0.11 µM.

As to `NC(=NCCCCN(CCCN=C(N)Nc1cccc2ccccc12)C(N)=Nc1cccc2ccccc12)Nc1cccc2ccccc12`, the IC50 in data set [1] was determined as 0.11 µM.

Compound `N=C(NCCCCNCCCNC(=N)Nc1cccc2ccccc12)Nc1cccc2ccccc12` gave a CC50 with MDA-MB-231 of 120 µM. In addition, the IC50 in data set [1] was determined as 0.22 µM.

In the case of `NCCCNCCCCNCCCN`, the inhibition entry in data set [3], in [8], in data set [10], in [11], in data set [13] and in data set [15] was “inactive” in each case.

As to `N=C(NCCCNCCCCN(CCCNC(=N)Nc1ccc2ccccc2c1)C(=N)Nc1ccc2ccccc2c1)Nc1ccc2ccccc2c1`, the outcome in data set [5] was inactive. For the same compound, the inhibition entry in data set [2] is “Active”.

In the data set on MDA-MB-231, `N=C(NCCCCNCCCNC(=N)Nc1ccccc1)Nc1ccccc1` gave a CC50 greater than 1000 µM. The compound further yielded an IC50 in [1] of 0.26 µM.

Source of the values: ChEMBL document CHEMBL2346661, “Improved guanide compounds which bind the CXCR4 co-receptor and inhibit HIV-1 infection” (Bioorg Med Chem Lett, 2013).
